Source: PubChem (several laboratories)
Sampled rows, rich in hits. Any-hit rate of the full collection: about 0.73%.
TNAP inh no acc – TNAP (human) inhibition, acceptor-free conditions | purified TNAP, CDP-star luminescence, 30 min | hit rate 0.26% among 200,000 | P05186 | AID 1012 | inhibition, % at 20 µM;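 active means tissue-nonspecific alkaline phosphatase inhibition above about 50% at 20 µM in the single-dose screen, limit read from the data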;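 further: 0% = DMSO negative control and 100% = EDTA positive control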
TNAP inh hi DEA – blocks human TNAP under high phosphate acceptor concentration. purified TNAP, CDP-star luminescence, 1 M DEA. hit rate 0.03% among 200,000. inhibition, % at 20 µM. AID 1135;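 active means over 50% inhibition of tissue-nonspecific alkaline phosphatase at 20 µM in the single-dose screen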;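 further: plate controls were DMSO wells for no effect and EDTA-quenched wells as full inhibition for full effect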
Arbovirus inh – blocks arbovirus infection; arbovirus infection cell-based antiviral screen; inhibition, % at 10 µM; hit rate 0.37% among 200,000; AID 1251; in the data active means inhibition above about 30%
PKD1 inh – inhibitors of human PKD1 kinase | inhibition, % (test concentration not listed) | hit rate 0.056% among 200,000 | PKD1 kinase fluorescence polarization assay | Q15139 | AID 797; in the data active means inhibition above about 50%
Target sequence (Q15139 whole entry, looked up): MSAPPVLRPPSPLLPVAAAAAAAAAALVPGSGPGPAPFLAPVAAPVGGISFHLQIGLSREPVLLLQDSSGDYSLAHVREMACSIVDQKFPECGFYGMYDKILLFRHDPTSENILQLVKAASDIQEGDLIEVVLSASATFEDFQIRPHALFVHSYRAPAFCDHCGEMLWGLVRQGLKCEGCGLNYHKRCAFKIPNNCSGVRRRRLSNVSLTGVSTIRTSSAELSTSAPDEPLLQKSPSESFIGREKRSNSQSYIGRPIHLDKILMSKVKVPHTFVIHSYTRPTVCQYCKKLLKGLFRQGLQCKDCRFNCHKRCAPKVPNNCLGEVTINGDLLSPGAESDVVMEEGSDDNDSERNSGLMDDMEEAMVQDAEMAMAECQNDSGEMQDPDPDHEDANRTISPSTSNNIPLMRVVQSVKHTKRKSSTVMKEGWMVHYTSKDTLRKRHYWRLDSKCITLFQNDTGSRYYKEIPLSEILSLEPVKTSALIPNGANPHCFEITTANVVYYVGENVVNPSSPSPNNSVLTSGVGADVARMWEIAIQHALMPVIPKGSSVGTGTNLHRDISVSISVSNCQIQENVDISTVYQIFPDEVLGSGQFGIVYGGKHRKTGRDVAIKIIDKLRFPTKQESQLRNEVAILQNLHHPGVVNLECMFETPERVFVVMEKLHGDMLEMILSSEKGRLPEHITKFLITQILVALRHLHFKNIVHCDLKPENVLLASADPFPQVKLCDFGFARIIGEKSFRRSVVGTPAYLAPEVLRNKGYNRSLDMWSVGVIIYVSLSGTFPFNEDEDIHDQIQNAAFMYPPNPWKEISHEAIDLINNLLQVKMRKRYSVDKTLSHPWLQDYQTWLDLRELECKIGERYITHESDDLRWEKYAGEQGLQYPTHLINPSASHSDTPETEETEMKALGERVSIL
TNAP act hi DEA – increases human TNAP activity under high phosphate acceptor concentration; purified TNAP, CDP-star luminescence, 1 M DEA, 30 min; hits give high values; 0 = EDTA background, 1 = DMSO-only activity; activation factor at 20 µM; 200,000 tested, under 10 active; AID 1136;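 active means activation factor at least 2 at 20 µM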
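Control set: EDTA negative control, DMSO positive control / Assay system: human TNAP / Quantity: TNAP 1/800 final / Evaluation: TNAP activation factor scaled between EDTA and DMSO control wells / Measured by: luminescent substrate turnover signal / Compound dosing: one dose, 20 µM / Times: 30 min enzyme reaction at room temperature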
* marks the source's active call; other numbers are inactive results; . = no result shown.

SMILES | TNAP inh no acc | TNAP inh hi DEA | Arbovirus inh | PKD1 inh | TNAP act hi DEA
COc1ccc2oc3cc(C)[n+]([O-])c(-c4ccc(C)cc4)c3c2c1 | -6.2 | -3.3 | 45.5* | -0.7 | 1
O=C(Nc1cccc(NC(=O)c2cccs2)c1)c1ccco1 | -11.9 | -4.0 | 63.5* | -6.3 | 1
CCOCCCNC(=S)NCCCNc1nc2c(C)cc(C)cc2cc1C#N | -37.7 | -12.8 | -25.7 | 10.6 | 1.1
CCS(=O)(=O)CCSC1OC(COC(C)=O)C(OC(C)=O)C(OC(C)=O)C1OC(C)=O (stereo unspecified) | -12.0 | -8.5 | 3.7 | -8.0 | 1.1
Cc1c(C#N)c(N)nc(Cl)c1C#N | -6.0 | -3.1 | 1.4 | 115.4* | 1
Cc1ccc(N2C(=O)C3CC(c4ccccc4)=C4C5C=CC(C6C(=O)N(c7ccc(C)cc7)C(=O)C56)C4C3C2=O)cc1 (stereo unspecified) | -9.3 | -3.0 | 33.0* | -5.2 | 1
O=C(O)c1cc(-c2ccc(Cl)cc2)n[nH]1 | 83.0* | -2.9 | 2.8 | -1.9 | 1
COC(=O)c1cc(-c2ccc(Br)cc2)n[nH]1 | 79.3* | -0.1 | -6.8 | -2.0 | 1
CC(C)Oc1ccc(-c2nn(-c3ccccc3)cc2/C=c2\sc3ncnn3c2=O)cc1 | -10.6 | -1.9 | 33.8* | 1.8 | 1
O=C(Nc1nc2c(s1)CN(Cc1ccccc1)CC2)C1CCC1 | -4.4 | -4.6 | -4.3 | -0.6 | 1
CN(C)c1nc(N)nc(CSc2n[nH]c(-c3ccccc3)n2)n1 | 67.8* | -0.4 | 1.3 | 3.0 | 1
O=C(O)C1Nc2c(O)cc(Cl)c([N+](=O)[O-])c2C2C=CCC12 (stereo unspecified) | 65.0* | 31.3 | 23.1 | 2.3 | 0.7
COc1ccc(/C=C/C(=O)c2ccc(NC(=O)c3cccs3)cc2)cc1OC | 1.1 | -1.1 | -41.1 | -6.5 | 1
CC(=O)Nc1cccc(Oc2ncnc3scc(-c4ccccc4)c23)c1 | -10.0 | 3.3 | 45.3* | -11.8 | 1
CCOc1ccccc1NC(=O)Cn1c(=O)n(-c2ccccc2)c(=O)c2oc3ccccc3c21 | -9.7 | 5.0 | -10.4 | -6.9 | 0.9
c1coc(-c2ccnc3ncnn23)c1 | -1.9 | -3.8 | 1.9 | -6.3 | 1
CC1=NN(c2ccc(C)cc2)C(=O)/C1=C\C=C\c1ccccc1 | 5.3 | 3.3 | -32.4 | -5.8 | 1
CCOC(=O)c1sc(NC(=O)CSc2n[nH]c(-c3ccccc3)n2)c(C#N)c1C | 76.4* | 3.4 | -40.6 | -3.2 | 1
CCOc1ccc(-c2cc(C(=O)NN)[nH]n2)cc1 | 67.0* | 1.7 | -0.3 | -5.5 | 1
Cc1cc(C)n2[nH]c(=O)c(N=Nc3ccc(S(N)(=O)=O)cc3)c2n1 | 91.2* | 21.4 | 0.4 | -9.5 | 0.8
CC(C)(C)CC(=O)Nc1nnc(SCC(=O)Nc2ccccc2F)s1 | 2.2 | 1.0 | 10.9 | -2.1 | 1
O=S(=O)(c1ccc(Cl)s1)N1CCCc2cccc(O)c21 | -18.9 | 7.8 | -2.0 | -3.8 | 0.9
O=S(=O)(c1ccc(Oc2ncnc3scc(-c4ccccc4)c23)cc1)N1CCOCC1 | -6.4 | -5.5 | -1.0 | -0.4 | 1.1
O=C(c1ccco1)N1CCN(Cc2cn[nH]c2-c2ccc(F)cc2F)CC1 | 78.4* | -6.1 | -6.7 | -3.1 | 1.1
Cc1nc2c(C(=O)NCCc3ccccc3)c[nH]n2c(=O)c1Cl | -11.7 | -5.7 | 10.0 | -12.9 | 1.1
SMILES | TNAP inh no acc | TNAP inh hi DEA | Arbovirus inh | PKD1 inh | TNAP act hi DEA
CN(Cc1ccccc1NC(=O)c1ccc(S(=O)(=O)N(C)C)cc1)C1CCCCC1 | -0.1 | -3.0 | 47.5* | -0.8 | 1
CCc1cc(-c2n[nH]c(C)c2Oc2ccc(C(C)C)cc2)c(O)cc1O | 2.8 | -3.1 | -43.1 | -1.1 | 1
O=Cc1c(Cl)[nH]c(=O)n1-c1ccccc1 | -10.7 | -4.0 | 6.3 | 2.5 | 1
Nc1c(-c2ccccc2)c(CSc2nc3ccccc3[nH]2)nn1-c1ccc(Cl)cc1 | -91.1 | -0.7 | 3.4 | 1.9 | 1
Cc1nc2c(C(=O)NCCC(C)C)c[nH]n2c(=O)c1Cl | -8.1 | -4.4 | 35.5* | -18.5 | 1
CCn1c(CNC(=O)c2ccccc2)nc2ccccc21 | . | . | . | -6.4 | .
Cc1ccc(C)c(-n2c3nc(=O)[nH]c(=O)c-3cc3cc([N+](=O)[O-])ccc32)c1 | -0.6 | 5.4 | 17.6 | 0.0 | 0.9
COc1ccc(OC)c(NC(=O)c2cc(-c3ccc(C)cc3O)n[nH]2)c1 | -41.7 | -0.1 | 30.8* | 4.3 | 1
O=C(CSc1n[nH]c(-c2ccccc2)n1)c1ccccc1 | 56.5* | -2.5 | 2.4 | -3.0 | 1
CCOC(=O)CC1=NS(=O)(=O)c2ccccc2N1 | -18.3 | -6.1 | 77.3* | 0.8 | 1.1
COc1cc([N+](=O)[O-])c(C(=O)N2CCOCC2)c([N+](=O)[O-])c1 | -4.9 | -1.7 | -7.8 | -16.1 | 1
CCCC(=O)Oc1ccccc1C1SCc2cc(C)c(C)cc2CS1 | -6.6 | -2.9 | 32.2* | -7.9 | 1
CCOc1cc(/C=N/NC(=O)CCCC(=O)NC2CCCCC2)ccc1O | -7.7 | -7.1 | 0.1 | 0.0 | 1.1
Cc1nonc1N1CCN(Cc2cn[nH]c2-c2ccc(F)cc2F)CC1 | 59.5* | 3.3 | 1.8 | -2.2 | 1
O=C(N/N=C/c1c(O)n(-c2ccccc2Cl)c(=O)c2ccccc12)c1cccnc1 | -74.8 | 5.2 | 35.9* | 5.3 | 0.9
COc1ccc(-c2cc(C(=O)NN)[nH]n2)cc1 | 93.0* | 8.2 | -1.2 | -8.1 | 0.9
COc1ccc(N(CC(=O)NCCC2=CCCCC2)S(=O)(=O)c2ccc(C)cc2)cc1 | -1.7 | -1.0 | -0.4 | -2.5 | 1
COc1ccc(NC(=O)c2cccc(-n3c(C)ccc3C)c2)c(OC)c1 | -8.4 | -3.9 | -9.6 | -5.0 | 1
COCCN(C(=O)C1CCCC1)c1c(N)n(Cc2ccccc2)c(=O)[nH]c1=O | 3.4 | -4.4 | 1.4 | 3.0 | 1
Cc1ccc2nc(N3C(=O)C(O)=C(C(=O)c4ccc(C)o4)C3c3cccc(O)c3)sc2c1 (stereo unspecified) | 5.7 | 0.9 | 76.4* | 3.6 | 1
O=C(c1ccc(F)cc1)c1cn[nH]c1-c1ccccc1O | 55.8* | -1.5 | 0.3 | -7.0 | 1
COc1ccc(-c2nc(N)n[nH]2)cc1 | 62.6* | -3.3 | -5.4 | 4.2 | 1
CSc1ccc(CN(C)CC(=O)Nc2c(F)cccc2F)cc1 | -12.7 | -7.9 | 18.6 | 2.6 | 1.1
CCCc1cc(=O)[nH]c(SCC(=O)NC)n1 | 8.5 | -3.8 | 71.9* | -7.0 | 1
O=C(CSc1nnc(SCc2ccc(Cl)cc2)s1)N/N=C/c1c(Cl)cccc1Cl | -9.9 | 5.3 | -0.7 | 0.1 | 0.9
Cc1cccc(-n2c3nc(=O)[nH]c(=O)c-3cc3cc([N+](=O)[O-])ccc32)c1 | 1.0 | 2.6 | 38.2* | 12.1 | 1
Cc1ccc(C2=NN=C(NC(=O)C(F)(F)F)SC2)cc1 | 0.2 | -4.1 | -12.6 | 2.9 | 1
COc1ccc(CCN2C(=O)CC(N3CCN(S(=O)(=O)c4ccccc4)CC3)C2=O)cc1OC (stereo unspecified) | -11.3 | -6.9 | -3.9 | -3.0 | 1.1
COc1ccc(-c2c(C)oc3ccc(C)cc23)cc1 | -6.3 | -1.8 | 2.3 | 4.4 | 1
